Each block holds one compound with its values, some of them ahead of it. The source made the active and inactive calls. The calls are words filed in the database; no cut-off is given here.
Columns and labels:
Type in all cases: nucleic-acid assay
[1] = system: Nucleic Acid; assay: Binding affinity to A3T3 repeat containing DNA5(3) (unknown origin) assessed as cooperativity with DNA at 10 nM by fluorescence titration based McGhee-von Hippel analysis
How it was run: (§1)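 Ligand at 10 nM in 3.0 mM HEPES, 3.0 mM NaCl, pH 7.0 is stirred 4 h at room temperature in a quartz cell. DNA is added in aliquots, 0–0.8 μM (0–4 μM in A3T3), with 1 h stirring after each addition. Fluorescence is read with 363 nm excitation at 25 °C and ΔF is plotted against A3T3 concentration. Data are fitted to a two-mode (high/low affinity) model. McGhee–von Hippel analysis then gives n, K and ω.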

[2] = system: Nucleic Acid; assay: Binding affinity to A3T3 repeat containing DNA5(3) (unknown origin) at 5 uM by UV-vis spectroscopy
How it was run: (§2)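 UV–vis spectra of 5 μM ligand with or without DNA5(3), in 3.0 mM HEPES, 3.0 mM NaCl, pH 7.0, 25 °C. Samples are stirred 7 h at room temperature before measurement. Band shifts and % absorbance change are recorded for the Hoechst and quinoline regions.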

[3] = system: Nucleic Acid; assay: Binding affinity to A3T3 repeat containing DNA5(3) (unknown origin) assessed as association constant for changes at 275 nm at 0 to 4 uM by CD spectroscopy
[4] = system: Nucleic Acid; assay: Binding affinity to A3T3 repeat containing DNA5(3) (unknown origin) at 0 to 4 uM by CD spectroscopy
[5] = system: Nucleic Acid; assay: Binding affinity to A3T3 repeat containing DNA1 (unknown origin) at 10 uM by CD spectroscopy
How it was run: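 CD spectrum of DNA1 (5 μM in A3T3) recorded alone and with ligand at 10 μM (2 equiv relative to A3T3).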

[6] = system: Nucleic Acid; assay: Binding affinity to A3T3 repeat not-containing DNA0 (unknown origin) assessed as increase in fluorescence intensity at 10 nM by fluorescence titration method; how it was run: as §1
[7] = system: Nucleic Acid; assay: Binding affinity to A3T3 repeat containing DNA5(3) (unknown origin) assessed as quinoline region-induced shift to shorter wavelength (328.5 to 326.5 nm) with % increase in intensity at 5 uM by UV-vis spectroscopy; how it was run: as §2
[8] = system: Nucleic Acid; assay: Binding affinity to A3T3 repeat containing DNA5(3) (unknown origin) assessed as association constant for changes at 327 nm at 0 to 4 uM by CD spectroscopy
[9] = system: Nucleic Acid; assay: Binding affinity to A3T3 repeat containing DNA5(3) (unknown origin) assessed as Hoechst region-induced shift to longer wavelength (372.5 to 384.5 nm) with increase in intensity at 5 uM by UV-vis spectroscopy; how it was run: as §2

- Activity [1]: inactive
SMILES: CN1CCN(c2cc(C(=O)NCCN(CCC(=O)NCCOCCOCCNC(=O)COc3ccc4ccccc4n3)CCC(=O)NCCOCCOCCNC(=O)COc3ccc4ccccc4n3)c3nc(-c4ccc5nc(-c6ccc(O)cc6)[nH]c5c4)[nH]c3c2)CC1

- Activity [2]: inactive
SMILES: CN1CCN(c2cc(C(=O)NCCN(CCC(=O)NCCOCCOCCNC(=O)COc3ccc4ncccc4c3Br)CCC(=O)NCCOCCOCCNC(=O)COc3ccc4ncccc4c3Br)c3nc(-c4ccc5nc(-c6ccc(O)cc6)[nH]c5c4)[nH]c3c2)CC1

- Activity [1]: inactive
SMILES: CN1CCN(c2cc(C(=O)NCCN(CCC(=O)NCCNC(=O)COc3ccc4ncccc4c3)CCC(=O)NCCNC(=O)COc3ccc4ncccc4c3)c3nc(-c4ccc5nc(-c6ccc(O)cc6)[nH]c5c4)[nH]c3c2)CC1

- Activity [1]: Active
SMILES: CN1CCN(c2cc(C(=O)NCCN(CCC(=O)NCCOCCOCCNC(=O)COc3ccc4cnccc4c3)CCC(=O)NCCOCCOCCNC(=O)COc3ccc4cnccc4c3)c3nc(-c4ccc5nc(-c6ccc(O)cc6)[nH]c5c4)[nH]c3c2)CC1

- Activity [1]: inactive
SMILES: CN1CCN(c2cc(C(=O)NCCN(CCC(=O)NCCOCCOCC(=O)NCCOCCOCCNC(=O)COc3ccc4ncccc4c3)CCC(=O)NCCOCCOCC(=O)NCCOCCOCCNC(=O)COc3ccc4ncccc4c3)c3nc(-c4ccc5nc(-c6ccc(O)cc6)[nH]c5c4)[nH]c3c2)CC1

- Activity [1]: Active
SMILES: CN1CCN(c2cc(C(=O)NCCN(CCC(=O)NCCOCCOCCNC(=O)COc3ccc4ccccc4c3)CCC(=O)NCCOCCOCCNC(=O)COc3ccc4ccccc4c3)c3nc(-c4ccc5nc(-c6ccc(O)cc6)[nH]c5c4)[nH]c3c2)CC1

- Activity [1]: inactive
SMILES: CN1CCN(c2cc(C(=O)NCCN(CCC(=O)NCCOCCOCCNC(=O)COc3cccnc3)CCC(=O)NCCOCCOCCNC(=O)COc3cccnc3)c3nc(-c4ccc5nc(-c6ccc(O)cc6)[nH]c5c4)[nH]c3c2)CC1

- Activity [1]: inactive
SMILES: CN1CCN(c2cc(C(=O)NCCN(CCC(=O)NCCOCCOCCNC(=O)COc3ccc4nccnc4c3)CCC(=O)NCCOCCOCCNC(=O)COc3ccc4nccnc4c3)c3nc(-c4ccc5nc(-c6ccc(O)cc6)[nH]c5c4)[nH]c3c2)CC1

- K [3]: 6.5 ×10⁶ /M
- Activity [4]: Active
- Activity [1]: Active
- Activity [5]: inactive
- Activity [6]: inactive
- Activity [7]: 43%
- Activity [2]: Active
- K [8]: 3.9 ×10⁵ /M
- Activity [9]: 50%
SMILES: CN1CCN(c2cc(C(=O)NCCN(CCC(=O)NCCOCCOCCNC(=O)COc3ccc4ncccc4c3)CCC(=O)NCCOCCOCCNC(=O)COc3ccc4ncccc4c3)c3nc(-c4ccc5nc(-c6ccc(O)cc6)[nH]c5c4)[nH]c3c2)CC1
